Measurements from ChEMBL document CHEMBL5678799 (Biochem J, 2009).

Legend:
[1] = target: SRSF protein kinase 1 (Homo sapiens) (UniProt Q96SB4); assay: Inhibition of recombinant human N-terminal GST-tagged SRPK1 (2 to 654 residues) expressed in Escherichia coli assessed as remaining activity at 10 uM using RSRSRSRSRSRSRSR as substrate incubated for 30 mins in presence of [gamma-33P]ATP by filter binding assay relative to control
Outline: (§1)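 Incubation was 30 min at room temperature (21 °C) under conditions linear with time and enzyme amount. Activity is reported as percent of control lacking compound, triplicate mean ± S.D.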

[2] = target: Serine/threonine-protein kinase N2 (Homo sapiens) (UniProt Q16513); assay: Inhibition of recombinant N-terminal His6/FLAG-tagged human PRK2 (501 to 984 residues) expressed in baculovirus infected Sf21 cells assessed as remaining activity at 10 uM using S6 peptide as substrate incubated for 30 mins in presence of [gamma-33P]ATP by filter binding method relative to control
Outline: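 Kinase panel run robotically at 21 °C for 30 min, linear in time and enzyme. […] Compound tested at 1 or 10 µM. Activity given as percentage of incubations without compound, mean of triplicates ± S.D.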

[3] = target: Tyrosine-protein kinase BTK (Homo sapiens) (UniProt Q06187); assay: Inhibition of recombinant human N-terminal His6-tagged BTK (2 to 659 residues) expressed in baculovirus infected Sf21 cells assessed as remaining activity at 10 uM using KVEKIGEGTYGVVYK as substrate incubated for 30 mins in presence of [gamma-33P]ATP by filter binding method relative to control; outline: as §1
[4] = target: Tyrosine-protein kinase Yes (Homo sapiens) (UniProt P07947); assay: Inhibition of recombinant human N-terminal His6-tagged YES1 (1 to 543 residues) expressed in baculovirus infected Sf21 cells assessed as remaining activity at 1 uM using Poly(Glu,Tyr) as substrate incubated for 30 mins in presence of [gamma-33P]ATP by filter binding assay relative to control
Outline: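 Radiometric panel assay run robotically at 21 °C for 30 min, linear in time and enzyme. […] Activity is expressed as percentage of the compound-omitted control, averaged from triplicates ± S.D.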

[5] = target: Ephrin type-A receptor 2 (Homo sapiens) (UniProt P29317); assay: Inhibition of recombinant human N-terminal GST-tagged EPHA2 (591 to 976 residues) expressed in Escherichia coli assessed as remaining activity at 1 uM using Poly (Glu,Tyr) as substrate incubated for 30 mins in presence of [gamma-33P]ATP by filter binding method relative to control
Outline: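 Run robotically for 30 min at 21 °C under linear conditions. Compound at 1 or 10 µM. Percentage activity remaining versus control without compound, triplicate mean ± S.D.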

[6] = target: mTORC2 (Homo sapiens) (UniProt P42345+Q6R327+Q9BVC4+Q9BPZ7); conditions: HEK293, dose 30-1000 nM, time 30.0 min
[7] = target: T1, mTORC1 (Homo sapiens) (UniProt P42345+Q8N122+Q9BVC4); conditions: HEK293, dose 30-1000 nM, time 30.0 min
[8] = target: Protein kinase C alpha type (Homo sapiens) (UniProt P17252); assay: Inhibition of recombinant human N-terminal His6-tagged PKCalpha (1 to 672 residues) expressed in baculovirus infected Sf21 cells assessed as remaining activity at 10 uM using Histone H1 as substrate incubated for 30 mins in presence of [gamma-33P]ATP by filter binding method relative to control
[9] = target: T1, mTORC1 (Homo sapiens); conditions: HEK293, dose 30-1000 nM, time 30.0 min; remark: listed apart in the source
[10] = target: Phosphatidylinositol 3-kinase catalytic subunit type 3 (Homo sapiens) (UniProt Q8NEB9); assay: Inhibition of VPS34 (unknown origin) assessed as remaining activity at 10 uM using phosphatidylinositol as substrate incubated for 60 mins in presence of ATP relative to control
[11] = target: MAP/microtubule affinity-regulating kinase 3 (Homo sapiens) (UniProt P27448); assay: Inhibition of recombinant human N-terminal His6-tagged MARK3 (2 to 729 residues) expressed in baculovirus infected Sf21 cells assessed as remaining activity at 10 uM using CHKtide as substrate incubated for 30 mins in presence of [gamma-33P]ATP by filter binding method relative to control
[12] = target: Phosphatidylinositol 3-kinase catalytic subunit type 3 (Homo sapiens) (UniProt Q8NEB9); assay: Inhibition of VPS34 (unknown origin) assessed as remaining activity at 1 uM using phosphatidylinositol as substrate incubated for 60 mins in presence of ATP relative to control
[13] = test system: MEF; assay: Induction of cell cycle arrest in mLST8 knockout MEF cells assessed as accumulation at G2 phase at 3 uM incubated for 1 to 3 days by propidium iodide staining based flow cytometric analysis (reference value: 14.1 +/- 0.69%); assay type: toxicity; conditions: mouse, time 1-3 day
[14] = target: Ephrin type-B receptor 3 (Homo sapiens) (UniProt P54753); assay: Inhibition of recombinant human N-terminal His6-tagged EPHB3 (561 to 998 residues) expressed in Escherichia coli assessed as remaining activity at 10 uM using Poly(Glu, Tyr) as substrate incubated for 30 mins in presence of [gamma-33P]ATP by filter binding method relative to control
Outline: (§2)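 Panel assays were run for 30 min at 21 °C, within the linear range for time and enzyme. […] Results are percent activity remaining relative to compound-free control, averaged from triplicate ± S.D.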

[15] = target: Insulin receptor-related protein (Homo sapiens) (UniProt P14616); assay: Inhibition of recombinant human N-terminal His6-tagged IRR (944 to 1236 residues) expressed in baculovirus infected Sf21 cells assessed as remaining activity at 1 uM using MBP as substrate incubated for 30 mins in presence of [gamma-33P]ATP by filter binding method relative to control
[16] = target: Insulin receptor (Homo sapiens) (UniProt P06213); assay: Inhibition of recombinant human N-terminal His6-tagged IR (1001 to 1382 residues) expressed in baculovirus infected Sf21 cells assessed as remaining activity at 1 uM using KKSRGDYMTMQIG as substrate incubated for 30 mins in presence of [gamma-33P]ATP by filter binding method relative to control; outline: as §2
[17] = test system: Serine/threonine-protein kinase Sgk1 (Homo sapiens), O00141 [S422D]; assay: Inhibition of recombinant human His6-tagged SGK1 S422D mutant (60 to 431 residues) expressed in baculovirus infected Sf21 cells assessed as remaining activity at 10 uM using GRPRTSSFAEGKK as substrate incubated for 30 mins in presence of [gamma-33P]ATP by filter binding method relative to control
Outline: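 Incubations ran robotically for 30 min at room temperature (21 °C) under linear conditions. Results are percent activity remaining versus controls without compound, as the mean of triplicates ± S.D.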

[18] = target: MAP kinase-interacting serine/threonine-protein kinase 2 (Homo sapiens) (UniProt Q9HBH9); assay: Inhibition of recombinant human N-terminal GST/C-terminal His6-tagged MNK2alpha (2 to 465 residues) expressed in Escherichia coli assessed as remaining activity at 1 uM using eIF4E as substrate incubated for 30 mins in presence of [gamma-33P]ATP by filter binding method relative to control

Chain of Phosphatidylinositol 3-kinase catalytic subunit type 3 (Homo sapiens) (Q8NEB9 whole entry, the tested form may be a part): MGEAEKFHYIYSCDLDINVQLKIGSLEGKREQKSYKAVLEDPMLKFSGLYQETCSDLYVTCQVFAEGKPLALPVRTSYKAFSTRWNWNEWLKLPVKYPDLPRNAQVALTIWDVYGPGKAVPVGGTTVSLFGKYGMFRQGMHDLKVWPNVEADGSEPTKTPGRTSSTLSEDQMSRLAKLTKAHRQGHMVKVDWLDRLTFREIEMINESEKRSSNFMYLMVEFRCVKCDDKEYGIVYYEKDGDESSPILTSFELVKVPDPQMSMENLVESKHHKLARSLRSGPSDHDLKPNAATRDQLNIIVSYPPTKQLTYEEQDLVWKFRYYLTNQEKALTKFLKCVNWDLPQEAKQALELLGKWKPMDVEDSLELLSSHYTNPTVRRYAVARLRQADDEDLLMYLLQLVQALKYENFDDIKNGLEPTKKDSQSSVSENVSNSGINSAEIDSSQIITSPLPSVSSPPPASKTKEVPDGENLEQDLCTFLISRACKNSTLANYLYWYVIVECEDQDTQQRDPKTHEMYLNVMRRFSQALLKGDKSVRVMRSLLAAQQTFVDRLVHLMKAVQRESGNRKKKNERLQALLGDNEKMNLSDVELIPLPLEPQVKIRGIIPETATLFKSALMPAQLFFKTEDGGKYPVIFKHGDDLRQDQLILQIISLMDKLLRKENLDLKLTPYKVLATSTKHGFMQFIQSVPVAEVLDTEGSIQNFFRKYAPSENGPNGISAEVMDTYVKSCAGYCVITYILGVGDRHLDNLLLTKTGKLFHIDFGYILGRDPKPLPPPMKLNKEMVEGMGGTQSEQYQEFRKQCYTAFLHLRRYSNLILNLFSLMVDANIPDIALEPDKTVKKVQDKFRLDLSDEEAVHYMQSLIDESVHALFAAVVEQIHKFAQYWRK
Chain of Tyrosine-protein kinase Yes (Homo sapiens) (P07947 2-543 limits assumed): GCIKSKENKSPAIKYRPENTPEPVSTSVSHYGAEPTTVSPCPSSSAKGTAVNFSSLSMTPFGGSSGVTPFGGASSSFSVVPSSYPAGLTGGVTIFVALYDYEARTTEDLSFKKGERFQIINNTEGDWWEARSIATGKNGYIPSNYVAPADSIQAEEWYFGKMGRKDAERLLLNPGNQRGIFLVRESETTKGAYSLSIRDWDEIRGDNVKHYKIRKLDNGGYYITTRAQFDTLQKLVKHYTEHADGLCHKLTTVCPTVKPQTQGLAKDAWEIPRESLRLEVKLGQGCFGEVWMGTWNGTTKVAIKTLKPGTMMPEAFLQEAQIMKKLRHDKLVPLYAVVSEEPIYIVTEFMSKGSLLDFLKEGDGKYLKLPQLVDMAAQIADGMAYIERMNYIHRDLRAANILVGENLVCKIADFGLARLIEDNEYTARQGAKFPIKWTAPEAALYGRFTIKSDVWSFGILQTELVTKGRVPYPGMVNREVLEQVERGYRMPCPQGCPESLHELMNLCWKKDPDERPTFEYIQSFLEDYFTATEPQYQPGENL
Chain of Insulin receptor-related protein (Homo sapiens) (P14616 27-742 limits assumed): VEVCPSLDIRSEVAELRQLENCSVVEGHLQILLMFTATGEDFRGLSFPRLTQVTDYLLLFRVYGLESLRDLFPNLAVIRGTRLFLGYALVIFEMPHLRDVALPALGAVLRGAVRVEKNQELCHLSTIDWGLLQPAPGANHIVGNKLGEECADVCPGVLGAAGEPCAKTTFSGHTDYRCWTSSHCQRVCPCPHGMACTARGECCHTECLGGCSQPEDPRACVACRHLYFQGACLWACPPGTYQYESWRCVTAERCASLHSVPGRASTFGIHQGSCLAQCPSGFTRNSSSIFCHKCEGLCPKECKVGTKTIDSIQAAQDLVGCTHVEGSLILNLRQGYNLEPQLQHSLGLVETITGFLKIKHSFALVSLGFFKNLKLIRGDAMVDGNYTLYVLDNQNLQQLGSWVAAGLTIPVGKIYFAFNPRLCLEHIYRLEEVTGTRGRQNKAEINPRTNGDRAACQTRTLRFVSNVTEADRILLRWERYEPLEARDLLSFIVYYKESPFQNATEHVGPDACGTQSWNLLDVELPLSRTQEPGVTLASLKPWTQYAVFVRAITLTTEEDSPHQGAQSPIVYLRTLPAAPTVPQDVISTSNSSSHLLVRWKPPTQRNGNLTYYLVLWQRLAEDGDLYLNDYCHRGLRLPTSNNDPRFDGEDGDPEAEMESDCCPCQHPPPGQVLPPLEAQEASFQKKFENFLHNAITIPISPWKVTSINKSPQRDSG
Chain of Insulin receptor-related protein (Homo sapiens) (P14616 747-1297 limits assumed): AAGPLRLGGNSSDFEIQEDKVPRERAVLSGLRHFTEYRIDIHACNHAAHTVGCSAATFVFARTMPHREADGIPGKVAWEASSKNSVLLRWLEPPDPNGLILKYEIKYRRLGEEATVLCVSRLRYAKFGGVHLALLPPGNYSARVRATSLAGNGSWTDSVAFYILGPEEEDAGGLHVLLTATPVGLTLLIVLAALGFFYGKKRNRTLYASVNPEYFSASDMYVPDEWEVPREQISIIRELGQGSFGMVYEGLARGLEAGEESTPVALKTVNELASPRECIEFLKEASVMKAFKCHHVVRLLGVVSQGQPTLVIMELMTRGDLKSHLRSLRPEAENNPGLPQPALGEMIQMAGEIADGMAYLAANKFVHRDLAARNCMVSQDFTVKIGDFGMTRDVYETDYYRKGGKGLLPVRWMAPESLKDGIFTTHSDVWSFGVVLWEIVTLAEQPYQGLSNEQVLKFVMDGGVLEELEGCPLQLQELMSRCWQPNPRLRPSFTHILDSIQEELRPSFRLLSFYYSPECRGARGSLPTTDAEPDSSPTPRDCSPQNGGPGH
Chain of Ephrin type-B receptor 3 (Homo sapiens) (P54753 whole entry, the tested form may be a part): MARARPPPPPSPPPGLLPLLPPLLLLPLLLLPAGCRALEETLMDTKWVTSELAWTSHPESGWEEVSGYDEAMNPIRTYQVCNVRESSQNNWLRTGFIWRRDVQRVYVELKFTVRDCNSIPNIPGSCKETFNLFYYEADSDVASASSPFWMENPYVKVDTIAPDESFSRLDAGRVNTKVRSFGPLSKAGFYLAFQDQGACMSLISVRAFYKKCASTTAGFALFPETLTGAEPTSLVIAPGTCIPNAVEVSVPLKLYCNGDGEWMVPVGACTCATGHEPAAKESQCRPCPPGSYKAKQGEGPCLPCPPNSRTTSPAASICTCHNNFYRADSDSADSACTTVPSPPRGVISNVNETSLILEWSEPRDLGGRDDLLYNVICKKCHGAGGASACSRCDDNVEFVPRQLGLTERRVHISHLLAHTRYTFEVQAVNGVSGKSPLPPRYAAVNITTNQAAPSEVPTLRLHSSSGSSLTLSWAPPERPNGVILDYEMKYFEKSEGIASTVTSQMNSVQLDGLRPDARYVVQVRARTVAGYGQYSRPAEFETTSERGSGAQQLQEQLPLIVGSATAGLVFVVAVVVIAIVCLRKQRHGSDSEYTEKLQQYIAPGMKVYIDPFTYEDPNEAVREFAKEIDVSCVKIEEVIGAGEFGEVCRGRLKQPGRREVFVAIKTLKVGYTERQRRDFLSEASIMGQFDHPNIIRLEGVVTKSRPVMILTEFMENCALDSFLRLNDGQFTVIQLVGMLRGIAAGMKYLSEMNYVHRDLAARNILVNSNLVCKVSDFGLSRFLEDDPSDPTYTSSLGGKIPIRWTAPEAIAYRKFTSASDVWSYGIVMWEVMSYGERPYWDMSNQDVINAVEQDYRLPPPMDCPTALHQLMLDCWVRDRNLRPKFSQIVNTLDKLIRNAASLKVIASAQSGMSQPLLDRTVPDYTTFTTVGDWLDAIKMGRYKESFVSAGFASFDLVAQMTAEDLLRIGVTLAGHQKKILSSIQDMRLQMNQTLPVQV
Chain of Serine/threonine-protein kinase N2 (Homo sapiens) (Q16513 whole entry, looked up, the tested form may be a part): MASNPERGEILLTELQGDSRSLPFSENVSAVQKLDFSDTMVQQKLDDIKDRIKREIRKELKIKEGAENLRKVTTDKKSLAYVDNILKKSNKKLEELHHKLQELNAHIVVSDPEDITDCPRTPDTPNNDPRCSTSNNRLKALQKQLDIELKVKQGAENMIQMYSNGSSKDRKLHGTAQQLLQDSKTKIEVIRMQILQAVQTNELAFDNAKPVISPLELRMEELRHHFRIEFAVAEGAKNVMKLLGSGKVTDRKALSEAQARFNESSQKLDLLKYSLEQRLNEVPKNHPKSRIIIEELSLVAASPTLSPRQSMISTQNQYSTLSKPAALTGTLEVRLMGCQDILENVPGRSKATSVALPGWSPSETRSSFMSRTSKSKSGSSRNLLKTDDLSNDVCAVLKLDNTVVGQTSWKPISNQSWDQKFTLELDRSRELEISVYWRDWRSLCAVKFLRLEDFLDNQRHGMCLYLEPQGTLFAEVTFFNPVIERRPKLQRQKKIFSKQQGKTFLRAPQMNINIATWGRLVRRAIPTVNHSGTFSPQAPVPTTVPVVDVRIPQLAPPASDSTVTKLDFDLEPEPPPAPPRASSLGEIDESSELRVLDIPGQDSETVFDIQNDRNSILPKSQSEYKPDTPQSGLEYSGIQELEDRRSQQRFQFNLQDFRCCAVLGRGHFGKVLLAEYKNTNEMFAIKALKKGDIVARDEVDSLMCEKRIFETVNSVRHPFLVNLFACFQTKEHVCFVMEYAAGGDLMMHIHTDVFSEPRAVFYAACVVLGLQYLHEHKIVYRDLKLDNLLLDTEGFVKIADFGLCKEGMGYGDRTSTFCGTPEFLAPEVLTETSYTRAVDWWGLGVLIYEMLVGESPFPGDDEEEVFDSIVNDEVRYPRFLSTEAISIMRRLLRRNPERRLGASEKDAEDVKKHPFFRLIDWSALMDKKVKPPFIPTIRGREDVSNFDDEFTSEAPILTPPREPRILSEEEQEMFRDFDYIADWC

Q: How did the Activity [1] turn out when `COc1ccc(-c2ccc3c(N4CCOCC4)nc(N4C[C@@H](C)O[C@@H](C)C4)nc3n2)cc1CO` [Ku-0063794] was run?
A: 94%

Q: And the Activity [2]?
A: 105%

Q: And the Activity [3]?
A: 81%

Q: And the Activity [4]?
A: 94%

Q: And the Activity [5]?
A: 108%

Q: What about the inhibition [6] of the same compound?
A: Dose-Dependent Effect

Q: What about the inhibition [7] of the same compound?
A: Dose-Dependent Effect

Q: What about the Activity [8] of the same compound?
A: 86%

Q: And the inhibition [9]?
A: Dose-Dependent Effect

Q: What about the Activity [10] of the same compound?
A: 93%

Q: What about the Activity [11] of the same compound?
A: 93%

Q: What about the Activity [12] of the same compound?
A: 101%

Q: What about the Activity [13] of the same compound?
A: 13.3%

Q: What about the Activity [14] of the same compound?
A: 78%

Q: And the Activity [15]?
A: 105%

Q: What about the Activity [16] of the same compound?
A: 81%

Q: What about the Activity [17] of the same compound?
A: 64%

Q: And the Activity [18]?
A: 87%
